# Assay results from different studies.
# Each line is one published result; the experiments were not run side by side.
# Target: Serine/threonine-protein kinase 3 (STK3, Homo sapiens, UniProt Q13188)
# Residues used in one study (Q13188 1-491): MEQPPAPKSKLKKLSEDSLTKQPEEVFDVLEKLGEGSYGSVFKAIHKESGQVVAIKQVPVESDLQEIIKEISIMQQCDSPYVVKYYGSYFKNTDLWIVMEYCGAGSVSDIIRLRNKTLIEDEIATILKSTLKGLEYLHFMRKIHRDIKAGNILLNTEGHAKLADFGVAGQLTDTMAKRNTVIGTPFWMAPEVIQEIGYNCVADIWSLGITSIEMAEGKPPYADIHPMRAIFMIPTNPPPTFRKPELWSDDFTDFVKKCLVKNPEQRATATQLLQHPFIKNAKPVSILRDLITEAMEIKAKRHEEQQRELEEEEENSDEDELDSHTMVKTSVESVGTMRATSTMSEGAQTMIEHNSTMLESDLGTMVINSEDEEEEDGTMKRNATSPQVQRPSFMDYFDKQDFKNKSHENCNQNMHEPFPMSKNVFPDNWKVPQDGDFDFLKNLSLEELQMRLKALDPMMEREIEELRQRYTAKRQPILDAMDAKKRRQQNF
Compound,test,setting,remaining binding [%]
c1cnn2ncc(-c3ccnc(N4CCC45COC5)n3)c2c1,binding,1 µM,81
c1cncc(-c2cccc(Nc3nccc(NC4CCCCC4)n3)c2)c1,"binding, competition with immobilised ligand",10 µM,12
O=C(c1ccc(Nc2ncc(Cl)c(-c3ccc(Cl)s3)n2)cc1)N1CCC(N2CCCC2)CC1,"binding, competition with immobilised ligand",1 µM,16
C[C@H](c1ccnc(Nc2nc3ccc(-c4cc(N(C)C)ncn4)cc3[nH]2)c1)N1CCN(C(=O)CC(F)(F)F)CC1,"cell-free assay, competition with immobilised ligand",0.1 µM,93
C=CC(=O)N1CCC(C(=O)NCC(=O)N2CCN(c3nc(-c4cnc(N)nc4C(F)F)nc(N4CCOCC4)n3)CC2)CC1,"binding, competition with immobilised ligand",1 µM,97
O=C(c1ccc(Nc2nccc(-c3cc4ccccc4s3)n2)cc1)N1CCC(N2CCCC2)CC1,"binding, competition with immobilised ligand",1 µM,100
COc1ccc2c(c1)O[C@@H](c1ccc(OC)c(OC)c1)C[C@H]2NC(=O)C1(c2ccc3c(c2)OC(F)(F)O3)CC1,"cell-free assay, competition with immobilised ligand",1 µM,96
N[C@@H]1CCN(c2nccc(-c3cnn4ncccc34)n2)C1,binding,1 µM,98
Cc1cnc(Nc2ccc(C(=O)N3CCC(N4CCCC4)CC3)cc2)nc1-c1cc2ccccc2s1,"binding, competition with immobilised ligand",1 µM,75
COc1ncc2cc3ccccc3nc2c1C#N,"cell-free assay, competition with immobilised ligand",5 µM,99
CN(c1ccnc(CNc2nc(Nc3ccc4c(c3)CC(=O)N4)ncc2C(F)(F)F)n1)S(C)(=O)=O,"cell-free assay, competition with immobilised ligand",1 µM,46
COc1cnc(Nc2cccc(S(N)(=O)=O)c2)nc1N1CCN(c2ccccc2)CC1,"binding, competition with immobilised ligand",1 µM,95
Cc1cc(NC(=O)c2cccc(S(F)(F)(F)(F)F)c2)cc(-n2ccn3nc(-c4cccnc4)cc23)c1,"cell-free assay, competition with immobilised ligand",1 µM,100
Cc1cnn2ncc(-c3ccnc(N(C)C)n3)c2c1,binding,1 µM,100
CCN1CCN(Cc2ccc(C(=O)Nc3ccc(C)c(Oc4ccc5c(c4)CC(=O)N5)c3)cc2C(F)(F)F)CC1,"binding, competition with immobilised ligand",1 µM,14
CC1CCCN1c1nccc(-c2cnn3ncccc23)n1 (stereo not shown),binding,1 µM,100
Cc1c(NC(=O)c2cc(C(N)=O)nc3cc(F)ccc23)c(C(F)(F)F)nn1Cc1ccc(C#N)cc1,"cell-free assay, competition with immobilised ligand",1 µM,96
F[C@@H]1CCN(c2nccc(-c3cnn4ncccc34)n2)C1,binding,1 µM,100
CN([C@@H]1CCc2c(CC(=O)O)c3cc(S(C)(=O)=O)ccc3n2C1)S(=O)(=O)c1ccc(F)cc1,"cell-free assay, competition with immobilised ligand",1 µM,98
C[C@@H]1CCN(c2nccc(-c3cnn4ncccc34)n2)C1,binding,1 µM,100
C[C@H](c1ccc(F)cc1)N(Cc1cccc(C(=O)O)c1)C(=O)c1cnc2ccccc2c1,"cell-free assay, competition with immobilised ligand",1 µM,100
O=C(Nc1c[nH]nc1C(=O)NC1CCNCC1)c1cc(F)cc(F)c1,"binding, competition with immobilised ligand",1 µM,100
